TCR-CD3 inh – human TCR-CD3 binding inhibition; TAMRA-labeled TCR probe fluorescence, biochemical; inhibition, % at 9.4 µM; 360,000 tested, 0.37% active; in the data active means inhibition above about 19%;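 further: recombinant mutant TCR 2C K166C tagged with TAMRA read by polarization; 0% = receptor in buffer alone and 100% = receptor with positive control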
HTRA1 inh – inhibitors of human serine peptidase HTRA1; Q92743; recombinant HTRA1, FP-rhodamine activity-based probe, fluorescence polarization; inhibition, % at 5.96 µM; 340,000 tested, 0.5% active; in the data active means inhibition above about 36%;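 further: 0% = enzyme with DMSO and 100% = wells lacking enzyme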
SIAE inh – inhibitors of human sialic acid acetylesterase SIAE | 370,000 tested, 0.69% active | AID 1053197 | inhibition, % at 9.66 µM | SIAE FP-Rh probe binding, fluorescence polarization;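 active means inhibition above a cutoff: mean of compounds within the control limits plus 3 SD of those, cut at about 17% in these data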;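 further: 0% = plate median of compound wells and 100% = probe without SIAE protein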
PRMT1 FP inh – inhibitors of human PRMT1. 370,000 tested, 1.3% active. Q99873. recombinant PRMT1, activity-based probe fluorescence polarization. inhibition, % at 2.79 µM;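 active means inhibition above about 21% made by adding two undisclosed values, limit read from the data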
mABHD4 FP – inhibits mouse alpha/beta hydrolase domain 4. Q8VD66. purified mABHD4, FP-Rh probe fluorescence polarization. inhibition, % at 8.92 µM. 370,000 tested, 0.54% active. AID 720543;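 active means inhibition exceeding the mean over every tested compound plus 3 SD, cut at about 30% in these data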;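 further: 0% = plate median of compound wells and 100% = S159A mutant with DMSO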
Target sequence (Q8VD66 whole entry, looked up, the tested form may be a part): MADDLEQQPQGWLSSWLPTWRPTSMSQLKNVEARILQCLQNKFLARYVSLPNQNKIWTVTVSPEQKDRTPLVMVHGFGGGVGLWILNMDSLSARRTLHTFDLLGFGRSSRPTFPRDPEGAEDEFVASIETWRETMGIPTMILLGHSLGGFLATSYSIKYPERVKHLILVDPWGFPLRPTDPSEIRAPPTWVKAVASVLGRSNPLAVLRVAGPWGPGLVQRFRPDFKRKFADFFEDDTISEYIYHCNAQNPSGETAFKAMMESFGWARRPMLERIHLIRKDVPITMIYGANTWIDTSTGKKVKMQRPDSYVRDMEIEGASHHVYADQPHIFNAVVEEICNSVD
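Assay system: mouse ABHD4 enzyme, wild type / Also added: fluorescent activity-based probe FP-Rh / Doses: single nominal dose of 8.92 µM, 0.89% DMSO final / Timing: 45 min compound pre-incubation plus 60 min probe step, 25 °C / Signal: FP readout, ex 525 nm / em 598 nm / Control set: S159A mutant/DMSO as 100%, compound-well median as 0%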
PRMT1 confirm – confirmation of human PRMT1 inhibitors; recombinant His-PRMT1, activity-based probe fluorescence polarization; inhibition, % at 2.79 µM; AID 687036; shares compounds with PRMT1 FP inh; 3,300 tested, 42% active;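 active means mean inhibition across replicates above the hit cutoff derived for the earlier primary screen, cut at about 22% in these data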
The depositor's hits bear a star; · = not tested or not shown. Most compounds without a hit are left out; they make up all but 2.5% or so of the library.

SMILES	TCR-CD3 inh	HTRA1 inh	SIAE inh	PRMT1 FP inh	mABHD4 FP	PRMT1 confirm
CC(=O)c1c(N2CCN(C(=O)c3ccco3)CC2)nc(=S)n(-c2ccccc2)c1C	-4	1	-5	36*	-6	39*
O=C1CC(N2CCOCC2)C(=O)N1c1ccccc1Cl (stereo unspecified)	8	8	-6	26*	-1	2
CC(=O)N1CC=CC1(CC(C)C)C(=O)NCc1cc(F)cc(C(F)(F)F)c1 (stereo unspecified)	-8	-8	-1	4	-12	·
Cn1c2ccccc2c2cc(/C=N/NC(=O)c3ccc(O)cc3O)ccc21	·	-19	·	·	·	·
S=c1[nH]nc(COc2ccccc2)n1/N=C/C=C/c1ccco1	3	·	8	33*	15	1
COc1cc(N2C(=O)C=CC2=O)ccc1N1C(=O)C=CC1=O	5	0	-2	91*	5	87*
Cc1cccc2sc(NC(=O)Cn3cccc3)nc12	-5	-8	-1	33*	-11	19
Cc1nnc(NC(=O)C2CSC3(C)CCC(=O)N23)s1 (stereo unspecified)	1	0	0	-1	13	·
C[C@H]1[C@@H](NC(=O)c2ccc(Cl)cc2)CC[C@@]23CCCN2C(=O)CCC[C@@H]13	·	·	8	2	2	·
CC(=O)Nc1ccc(N=Cc2c(O)c(C(=O)Nc3ccccc3)cc3ccccc23)cc1	2	·	7	6	-6	·
O=C(O)c1ccccc1C(=O)c1ccc(F)c(F)c1	0	0	-6	7	-11	·
Cc1c(C2Nc3ccccc3NC3=C2C(=O)CC(C)(C)C3)cnn1C (stereo unspecified)	7	6	-3	27*	10	0
COc1ccc(C2=NS(=O)(=O)N(C)C(C(=O)Nc3ccc(F)cc3F)=C2)cc1	0	-15	3	85*	-5	5
Cc1ccc(C(=O)NCC(=O)NCC(=O)OCC(=O)c2ccc([N+](=O)[O-])cc2)cc1	5	-3	1	63*	5	43*
Cc1ccccc1NS(=O)(=O)c1cc(C(=O)NCc2ccncc2)ccc1Cl	3	4	-4	5	-1	·
CN(C(=O)COC(=O)c1cc2ccccc2oc1=O)C1CCCCC1	-7	5	4	27*	5	4
COC(=O)c1sc(NC(=O)c2cc(-c3ccccc3)nc3ccccc23)c(C#N)c1C	0	-9	-7	37*	11	63*
CCC1(C)NC(=O)N(CC(=O)N2N=C(c3ccccc3)CC2c2ccc(OC)cc2)C1=O (stereo unspecified)	1	-13	2	2	-1	·
Cc1ccc(NC(=O)COC(=O)CCn2c(C)csc2=O)c([N+](=O)[O-])c1	9	4	-6	2	7	·
CN(Cc1ccc2c(c1)CCCN2C)C(=O)[C@H]1O[C@@H](n2ccc(=O)[nH]c2=O)[C@H](O)[C@@H]1O	1	·	7	52*	7	7
COc1ccc(Cc2c(O)nc(SCC(C)C)[nH]c2=O)cc1	-2	-3	-9	4	0	·
COC(=O)c1cc2c(c3c4cc(OC)ccc4n(C(=O)c4ccccc4)c13)C(=O)N(C1CCCCC1)C2	-1	·	2	6	18	·
Cc1cc(NS(=O)(=O)c2ccc(NC(=O)c3ccccc3F)cc2)no1	-2	6	-2	-4	-4	·
CN(C(=O)c1sc2nc(N3CCOCC3)c3c(c2c1N)CCCC3)c1ccccc1	-3	-7	1	26*	11	17
CC(=O)Nc1cccc(N2C(=O)CC(N3CCC(C(=O)N4CCCCC4)CC3)C2=O)c1 (stereo unspecified)	-3	-3	-4	79*	2	1
SMILES	TCR-CD3 inh	HTRA1 inh	SIAE inh	PRMT1 FP inh	mABHD4 FP	PRMT1 confirm
Cc1ccc2nc(-c3ccc(NC(=O)CSc4nnc(-c5cccc(Cl)c5)n4Cc4ccco4)cc3)sc2c1	·	·	-76	47*	-65	13
O=C(Nc1ccccc1Cl)c1ccc2nc(N3CCOCC3)sc2c1	0	-7	-6	0	3	·
O=C(C1CCCN1S(=O)(=O)c1ccccc1[N+](=O)[O-])N1CCN(c2ccccc2)CC1 (stereo unspecified)	·	·	0	6	-14	·
CC(=O)c1cccc(N=c2scc(-c3ccc(S(=O)(=O)N4CCOCC4)cc3)n2CCO)c1	0	-4	0	69*	-5	-1
O=C(CSc1nnc(-c2ccncc2)n1Cc1ccco1)Nc1cccc(O)c1	-5	6	-3	6	4	·
COc1ccc(NC(=O)CN(C)C(=O)CCCSc2nc3ccccc3[nH]2)cc1	5	5	10	-2	3	·
Cc1ccc(NC(=O)c2cc(N3C(=O)C=CC3=O)ccc2N2CCOCC2)cc1Cl	2	-12	-18	90*	4	103*
Cc1ccc(N=C2C(=O)Nc3ccccc32)cc1C	-5	-7	2	0	-7	·
CCCNC(=O)C1(C)CCN(Cc2ccc(OCc3ccccc3)cc2)C1 (stereo unspecified)	-10	·	0	3	-1	·
Cc1ccc(NC(=O)CSCC(=O)Nc2cc(C(F)(F)F)ccc2N2CCOCC2)cc1	·	-15	·	·	·	·
Cc1nn(-c2ccccc2)c(Cl)c1/C=N/NC(=O)c1cccnc1	2	4	3	-1	-1	·
CN(C)C(CNC(=S)Nc1ccc(Cl)cc1)c1cccnc1 (stereo unspecified)	-2	-1	7	1	5	·
CC(=NNC(=S)N1CC2CCC(CC2)C1)c1ccncn1	-5	21	3	27*	7	2
Cc1ccccc1CS(=O)(=O)Cc1ccc(C(=O)Nc2cccc(C)c2C)o1	·	·	-5	-6	-1	·
Cn1cccc1C(=O)OCC(=O)NCc1ccc2c(c1)OCO2	26*	-6	8	126*	10	3
Cc1ccc(-c2cc(-c3ccc4c(c3)OCO4)c(C#N)c(N)n2)o1	1	-16	-14	44*	-12	31*
CCC1Oc2ccc(C)cc2N(CC(=O)N(Cc2ccc(C)o2)C2CCCC2)C1=O (stereo unspecified)	-3	-12	6	47*	-6	38*
O=C(O)CN1C(=O)C=CC1=O	6	3	1	64*	2	75*
O=C(Nc1ncc2c(n1)CC(c1ccco1)CC2=O)c1ccco1 (stereo unspecified)	-7	11	5	36*	12	4
C=CS(=O)(=O)c1sc(Cl)c(N2CCOCC2)c1[N+](=O)[O-]	0	2	7	68*	10	82*
CCOC(=O)c1c(-c2ccc(C)o2)csc1NC(=O)CSc1ncn[nH]1	1	-12	-6	33*	-9	14
Cc1ccc(S(=O)(=O)N2CC(CO)=CCC2c2ccccc2)cc1 (stereo unspecified)	1	·	2	-1	-1	·
